Hits are enriched below; roughly 2.5% of the tested compounds scored in any of these assays.
PRMT1 FP inh – blocks human protein arginine methyltransferase 1. hit rate 1.3% among 370,000. inhibition, % at 2.79 µM. recombinant PRMT1, activity-based probe fluorescence polarization. Q99873;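 active = inhibition above about 21% made by adding two undisclosed values, limit read from the data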
Target sequence (Q99873 whole entry, looked up): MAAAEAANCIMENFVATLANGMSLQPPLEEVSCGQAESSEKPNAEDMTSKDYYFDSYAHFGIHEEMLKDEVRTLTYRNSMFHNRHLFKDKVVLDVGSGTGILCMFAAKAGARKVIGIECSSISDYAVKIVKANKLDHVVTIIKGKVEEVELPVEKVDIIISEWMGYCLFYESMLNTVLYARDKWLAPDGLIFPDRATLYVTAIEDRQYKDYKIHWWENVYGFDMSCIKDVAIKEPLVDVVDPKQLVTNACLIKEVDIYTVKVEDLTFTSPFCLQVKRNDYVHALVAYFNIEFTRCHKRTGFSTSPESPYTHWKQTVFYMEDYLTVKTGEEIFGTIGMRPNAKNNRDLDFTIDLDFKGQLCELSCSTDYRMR
mABHD4 FP – ABHD4 (mouse) inhibition, primary FP screen. Q8VD66. purified mABHD4, FP-Rh probe fluorescence polarization. inhibition, % at 8.92 µM. hit rate 0.54% among 370,000. AID 720543;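 active = inhibition exceeding the mean over every tested compound plus 3 SD, cut at about 30% in these data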;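 also: 0% = plate median of compound wells and 100% = S159A mutant with DMSO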
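Assay system: mouse ABHD4 enzyme, wild type / Also added: fluorescent activity-based probe FP-Rh / Doses: single nominal dose of 8.92 µM, 0.89% DMSO final / Timing: 45 min compound pre-incubation plus 60 min probe step, 25 °C / Signal: FP readout, ex 525 nm / em 598 nm / Control set: S159A mutant/DMSO as 100%, compound-well median as 0%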
SIAE inh – blocks human sialic acid acetylesterase; AID 1053197; SIAE FP-Rh probe binding, fluorescence polarization; Q9HAT2; hit rate 0.69% among 370,000; inhibition, % at 9.66 µM;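 active = inhibition above a cutoff: mean of compounds within the control limits plus 3 SD of those, cut at about 17% in these data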;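 also: 0% = plate median of compound wells and 100% = probe without SIAE protein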
TCR-CD3 inh – human TCR-CD3 binding inhibition | TAMRA-labeled TCR probe fluorescence, biochemical | inhibition, % at 9.4 µM | hit rate 0.37% among 360,000;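 also: recombinant mutant TCR 2C K166C tagged with TAMRA read by polarization; 0% = receptor in buffer alone and 100% = receptor with positive control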
HTRA1 inhibitor – blocks human HTRA1 serine peptidase. Q92743. recombinant HTRA1, FP-rhodamine activity-based probe, fluorescence polarization. inhibition, % at 5.96 µM. hit rate 0.5% among 340,000. AID 504803; in the data active = inhibition above about 36%;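 also: 0% = enzyme with DMSO and 100% = wells lacking enzyme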
BSA TAMRA ctr – counter-screen for TCR-CD3 interaction inhibitors: BSA probe | shares compounds with TCR-CD3 inh | TAMRA-labeled BSA probe fluorescence counterscreen | inhibition, % at 9.4 µM | hit rate 10% among 1,200; in the data active = inhibition above about 23%;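 also: 0% = buffer low control and 100% = reference high control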
TCR-CD3 inh conf – confirmation of human TCR-CD3 interaction inhibitors | shares compounds with TCR-CD3 inh | hit rate 48% among 1,200 | inhibition, % at 9.4 µM | TAMRA-labeled TCR probe fluorescence binding assay
PRMT1 confirm – PRMT1 (human) inhibition, FP confirmation | hit rate 42% among 3,300 | AID 687036 | inhibition, % at 2.79 µM | recombinant His-PRMT1, activity-based probe fluorescence polarization | shares compounds with PRMT1 FP inh;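 active = mean inhibition across replicates above the hit cutoff derived for the earlier primary screen, cut at about 22% in these data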
ABHD4 confirm – ABHD4 (mouse) inhibition, FP confirmation. shares compounds with mABHD4 FP. purified mABHD4, FP-Rh probe fluorescence polarization. inhibition, % at 8.92 µM. hit rate 55% among 1,800. AID 720658;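 active = mean inhibition across replicates above the hit cutoff set in the primary screen, cut at about 30% in these data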;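 also: 0% = wild-type ABHD4 with DMSO and 100% = catalytically dead S159A mutant with DMSO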
Starred values were filed as active, the others as inactive; . = no result shown; ! = a repeat was not active. Rule as the data show it, unless noted: active = inhibition above about 19%; inactive = the rest.

SMILES	PRMT1 FP inh	mABHD4 FP	SIAE inh	TCR-CD3 inh	HTRA1 inhibitor	BSA TAMRA ctr	TCR-CD3 inh conf	PRMT1 confirm	others
Cc1nn(-c2ccccc2)c2sc(C(=O)N3CCN(S(=O)(=O)c4ccc(Br)s4)CC3)cc12	0	6	1	.	.	.	.	.
O=C(CSc1nnc(COc2ccccc2)n1-c1ccccc1)Nc1ccc(S(=O)(=O)Nc2nccs2)cc1	-2	-18	-12	.	.	.	.	.
Cc1nc(S/C(=C\c2ccc(-c3ccc(C(=O)O)c(Cl)c3)o2)C(=O)O)n[nH]1	33*	39*	4	65*	6	2	67*	39*	ABHD4 confirm=54*
CCn1c(C)[n+](CCCS(=O)(=O)[O-])c2cc(Cl)c(Cl)cc21	-2	-3	5	-6	2	.	.	.
Cc1ccc(S(=O)(=O)/N=C2/NC(=O)/C(=C/c3cc([N+](=O)[O-])ccc3O)S2)cc1	14	17	-32	-12	-4	.	.	.
Cc1cc(C)c(NC(=O)c2ccc3c(c2)NC(=O)C(C)S3)c(C)c1 (stereo unspecified)	1	1	4	-7	-6	.	.	.
C[n+]1cc2c3c(ccc2c2ccc4cc5c(cc4c21)OCO5)OCO3	61*	68*	19*	20*	.	19	24*	85*	ABHD4 confirm=71*
CC1(C)CC(=O)C(C=Nc2ccc(N)cc2)=C(O)C1	9	35*	11	23*	26	0	-1	.	ABHD4 confirm=-7
CC1(C)CC(NC(=O)c2ccccc2)CC(C)(C)N1	-10	-1	0	1	5	.	.	.
O=C(NNC(=O)c1ccccc1F)c1cccc(-n2cccc2)c1	4	2	-3	22*	4	0	26*	.
O=C1/C(=C/C=C/c2ccco2)SC(=S)N1NS(=O)(=O)c1ccccc1	53*	46*	7	22*	25	-14	21*	.	ABHD4 confirm=14
Oc1cccc(CN2CCOCC2)c1O	33*	42*	3	27*	27	0	10	9	ABHD4 confirm=6
O=C(C1CC1)N1CCCN(C(=O)C2CC2)CC1	-4	5	6	-1	-1	.	.	.
C#CC[N+](C)(C)CCCCCCCCCCCC	3	11	-7	-6	3	.	.	.
Nc1ncnc2oc(-c3ccco3)c(-c3ccco3)c12	61*	34*	36*	58*	23	-5	27*	.	ABHD4 confirm=4
CC(OC(=O)c1cccs1)C(=O)Nc1nc(-c2ccccc2)cs1 (stereo unspecified)	0	-14	-6	1	-21	.	.	.
O=C1/C(=C\c2ccco2)SC(=S)N1C1CCS(=O)(=O)C1 (stereo unspecified)	25*	35*	7	9	.	.	.	2	ABHD4 confirm=-3
CN(C)c1ccccc1-c1cc(NC=O)c2ncc(-c3cccc(C(F)(F)F)c3)n2c1	135*	73*	31*	37*	.	9	12	25*
CC1Cc2nc(SCC(=O)c3ccccc3)n(Cc3ccccc3)c(=O)c2S1 (stereo unspecified)	6	-19	0	0	-35	.	.	.
O=C1c2ccc3c4c(ccc(c24)C(=O)N1CCCCO)C(=O)N(CCCCO)C3=O	9	38*	17	34*	18	40*	25*	.	ABHD4 confirm=27
Cc1cc(C(=O)OCC(=O)Nc2cccc(S(=O)(=O)N(C)C)c2)c2ccccc2n1	-4	1	0	8	-8	.	.	.
CC(C)C(=O)N1CC[C@H]2[C@H](CCCN2Cc2cc(F)cc(F)c2)C1	0	-3	3	.	.	.	.	.
C[C@@H]1CN([C@H](C)CO)S(=O)(=O)c2ccc(Br)cc2O[C@H]1CN(C)CC1CCOCC1	-2	2	1	1	.	.	.	.
COc1ccc2c(n1)Sc1nc3ccccc3nc1N2	78*	32*	9	48*	3	-3	1	20	ABHD4 confirm=10
O=C(O)C1Nc2c(C(F)(F)F)ccc(Cl)c2C2C=CCC12 (stereo unspecified)	33*	36*	4	0	20	.	.	28*
SMILES	PRMT1 FP inh	mABHD4 FP	SIAE inh	TCR-CD3 inh	HTRA1 inhibitor	BSA TAMRA ctr	TCR-CD3 inh conf	PRMT1 confirm	others
O=C(O)c1ccc2nc(-c3ccco3)c(-c3ccco3)nc2c1	55*	63*	6	-5	16	.	.	67*	ABHD4 confirm=18
Cc1cc(C)cc(C(=O)OCCN2CCN(C3CN(Cc4cn(Cc5ccc([N+](=O)[O-])cc5)nn4)S(=O)(=O)C3)CC2)c1 (stereo unspecified)	3	-8	-1	.	.	.	.	.
CSc1nc(NCCOCCO)c2sc3nc(-c4ccco4)c4c(c3c2n1)CCC4	41*	8	7	20*	-36	-3	0	24*
Cc1ccccc1-c1cccc2c3c([nH]c12)[C@@H]1C[C@H]2[C@@H](CN1CC3)[C@H](C)ON2C	0	5	-1	.	.	.	.	.
O=C(N/N=C/c1cc(Br)c(Br)o1)c1ccc2c(c1)OCCO2	9	6	7	9	5	.	.	.
Cc1c(NC(=S)N/N=C\c2ccccc2O)c(=O)n(-c2ccccc2)n1C	6	8	1	18	2	.	.	.
N[C@H](C(=O)N1CCC[C@@H]1C(=O)N1CCC2CCN(S(=O)(=O)c3ccccc3)CC21)c1ccccc1 (stereo partly specified)	-3	-6	0	.	.	.	.	.
Cc1cc(C(=O)N/N=C/c2cc(Cl)cc([N+](=O)[O-])c2O)c2ccccc2n1	8	32*	7	36*	7	-13	39*	.	ABHD4 confirm=37*
O=C(NCc1ccc(Cl)cc1)O[C@H]1CC[C@@]23CCCN2C(=O)CCC[C@H]3C1	-6	1	-2	.	.	.	.	.
N#Cc1c(N(CCO)CCO)nc(N)c2c(N)nc3c(c12)CC(=O)N3CC1CCCO1 (stereo unspecified)	30*	8	0	25*	2	7	7	14
C[c-]1[c-](C)[c-](C)[c-](C)[c-]1C.[Fe].c1cc2nccc(N3CCCC3)[c-]2c1 (stereo unspecified)	26*	33*!	8	49*	14	2	19*!	8	ABHD4 confirm=30*
Cc1nn(C)c(-c2n[nH]c(=S)n2Cc2ccco2)c1Cl	28*	-8	-3	-5	3	.	.	3
Cc1ccc(OCC(=O)NNC(=S)NC(=O)c2ccc(Br)o2)c(C)c1	-4	5	4	13	2	.	.	.
C/C(=N\Nc1cccc(C(=O)O)c1)c1ccc(Cl)s1	42*	40*	-6	-2	-3	.	.	10	ABHD4 confirm=45*
CC(=O)OCCNc1cc(N2CCN(C)CC2)c2noc3c2c1C(=O)c1ccccc1-3	3	32*	16	24*	25	11	11	.	ABHD4 confirm=1
COC(=O)C[C@H]1CC[C@@H]2[C@@H](COc3ccc(NC(=O)C4CCCCC4)cc3C(=O)N2C)O1	-2	7	-1	.	.	.	.	.

Source: PubChem BioAssay (The Scripps Research Institute Molecular Screening Center)
